Source: ChEMBL document CHEMBL4028810, “Synthesis and biological evaluation of novel chalcone derivatives as a new class of microtubule destabilizing agents” (Eur J Med Chem, 2017)
Active and inactive are the calls of the source. No cut-off for these calls is given here.

Key:
NCI-H460 [1] = assay: Cell cycle arrest in human NCI-H460 cells assessed as accumulation at S-phase at 5 uM after 48 hrs by propidium iodide staining based flow cytometric method (reference value: 21.79%); format: functional
SK-OV-3 = assay: Cytotoxicity against human SKOV3 cells after 48 hrs by MTT assay; format: functional, cell-based; settings: SK-OV-3, 48 h
In short: (§1)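 Log-phase cells were seeded at about 1 × 10⁵ cells/mL in 96-well plates and allowed to settle 12 h at 37 °C in 5% CO₂. Compounds were added at five concentrations for 48 h. Absorbance was read at dual wavelength 570/630 nm. Survival was expressed as a percentage of control, and IC50 was calculated by the Bliss method (n = 5). Each test was run in triplicate.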

NCI-H460 [2] = assay: Induction of apoptosis in human NCI-H460 cells after 24 hrs by Annexin V-FITC/propidium iodide staining based flow cytometric method; format: functional, cell-based
HepG2 = assay: Cytotoxicity against human HepG2 cells after 48 hrs by MTT assay; format: functional, cell-based; settings: HepG2, 48 h; in short: as §1
NCI-H460 [3] = assay: Induction of apoptosis in human NCI-H460 cells assessed as early apoptotic cells at 5 uM after 24 hrs by Annexin V-FITC/propidium iodide staining based flow cytometric method (reference value: 1.55%); format: functional
NCI-H460 [4] = assay: Induction of apoptosis in human NCI-H460 cells assessed as necrotic cells at 5 uM after 24 hrs by Annexin V-FITC/propidium iodide staining based flow cytometric method (reference value: 1.84%); format: functional
NCI-H460 [5] = assay: Cell cycle arrest in human NCI-H460 cells assessed as accumulation at S-phase at 10 uM after 48 hrs by propidium iodide staining based flow cytometric method (reference value: 21.79%); format: functional
HeLa [6] = assay: Cytotoxicity against human HeLa cells after 48 hrs by MTT assay; format: functional, cell-based; in short: as §1
NCI-H460 [7] = assay: Induction of apoptosis in human NCI-H460 cells assessed as early apoptotic cells at 10 uM after 24 hrs by Annexin V-FITC/propidium iodide staining based flow cytometric method (reference value: 1.55%); format: functional
NCI-H460 [8] = assay: Induction of apoptosis in human NCI-H460 cells assessed as necrotic cells at 10 uM after 24 hrs by Annexin V-FITC/propidium iodide staining based flow cytometric method (reference value: 1.84%); format: functional
NCI-H460 [9] = assay: Disruption of mitochondrial membrane potential in human NCI-H460 cells assessed as collapse of mitochondrial membrane potential at 5 uM after 24 hrs by JC-1 staining based flow cytometric method (reference value: 1.98%); format: functional
In short: (§2)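 NCI-H460 cells were treated 24 h at 5 or 10 µM, with untreated cells as control. The medium was replaced, and the JC-1 probe was added 20 min later. Cells were then pelleted at 2000 rpm, washed twice in ice-cold PBS and analysed by flow cytometry with excitation at 488 nm and emission at 530 and 590 nm.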

NCI-H460 [10] = assay: Disruption of mitochondrial membrane potential in human NCI-H460 cells assessed as intact mitochondrial membrane potential at 10 uM after 24 hrs by JC-1 staining based flow cytometric method (reference value: 11.9%); format: functional; in short: as §2
NCI-H460 [11] = assay: Induction of apoptosis in human NCI-H460 cells assessed as down regulation of Bcl2 expression after 48 hrs by Western blot method; format: functional, cell-based
In short: (§3)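 NCI-H460 cells were treated 48 h at various concentrations. Cells were washed in ice-cold PBS and lysed on ice for 20 min, and lysates were spun at 20000 g and 4 °C for 5 min. Protein was quantified by BCA, and equal amounts were run on 12% SDS-PAGE and transferred to PVDF. Membranes were blocked in 5% milk/TBST, probed overnight at 4 °C with primary antibodies (β-actin as reference), then with peroxidase secondary for 2 h. Bands were detected by chemiluminescence.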

NCI-H460 [12] = assay: Induction of apoptosis in human NCI-H460 cells assessed as late apoptotic cells at 5 uM after 24 hrs by Annexin V-FITC/propidium iodide staining based flow cytometric method (reference value: 0.839%); format: functional
NCI-H460 [13] = assay: Induction of apoptosis in human NCI-H460 cells assessed as upregulation of Bax expression after 48 hrs by Western blot method; format: functional, cell-based; in short: as §3
[14] = Cytotoxicity against human HeLa/TR cells after 48 hrs by MTT assay; format: functional, cell-based; in short: as §1
NCI-H460 [15] = assay: Induction of apoptosis in human NCI-H460 cells assessed as increase in ROS generation after 24 hrs by DCFH-DA staining based flow cytometric method; format: functional, cell-based
In short: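 NCI-H460 cells in six-well plates were treated 24 h at 5 or 10 µM, with untreated cells as control. Cells were pelleted at 2000 rpm, washed twice in ice-cold PBS and resuspended in 10 µM DCFH-DA in cell-free medium for 20 min at 37 °C in the dark. After two more PBS washes, fluorescence was read by flow cytometry.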

MGC-803 = assay: Cytotoxicity against human MGC803 cells after 48 hrs by MTT assay; format: functional, cell-based; settings: MGC-803, 48 h; in short: as §1
A549/TR = assay: Cytotoxicity against human A549/TR cells after 48 hrs by MTT assay; format: functional, cell-based; in short: as §1
HeLa [16] = assay: Resistant factor, ratio of IC50 for human HeLa/TR cells to IC50 for human HeLa cells; format: functional
In short: (§4)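 The resistance index is IC50 on the paclitaxel-resistant line divided by IC50 on the parental sensitive line (A549 or HeLa). Both IC50 values come from the 48 h, five-concentration growth assay with 570/630 nm absorbance read-out and Bliss-method calculation.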

T-24 = assay: Cytotoxicity against human T24 cells after 48 hrs by MTT assay; format: functional, cell-based; settings: T-24, 48 h; in short: as §1
NCI-H460 [17] = assay: Induction of apoptosis in human NCI-H460 cells assessed as live cells at 10 uM after 24 hrs by Annexin V-FITC/propidium iodide staining based flow cytometric method (reference value: 95.8%); format: functional
NCI-H460 [18] = assay: Disruption of mitochondrial membrane potential in human NCI-H460 cells after 24 hrs by JC-1 staining based flow cytometric method; format: functional, cell-based; in short: as §2
NCI-H460 [19] = assay: Induction of apoptosis in human NCI-H460 cells assessed as live cells at 5 uM after 24 hrs by Annexin V-FITC/propidium iodide staining based flow cytometric method (reference value: 95.8%); format: functional
NCI-H460 [20] = assay: Induction of apoptosis in human NCI-H460 cells assessed as increase in cleaved caspase-9 expression at 5 to 10 uM after 48 hrs by Western blot method; format: functional, cell-based; in short: as §3
NCI-H460 [21] = assay: Induction of apoptosis in human NCI-H460 cells assessed as late apoptotic cells at 10 uM after 24 hrs by Annexin V-FITC/propidium iodide staining based flow cytometric method (reference value: 0.839%); format: functional
NCI-H460 [22] = assay: Cytotoxicity against human NCI-H460 cells after 48 hrs by MTT assay; format: functional, cell-based; settings: NCI-H460, 48 h; in short: as §1
NCI-H460 [23] = assay: Disruption of mitochondrial membrane potential in human NCI-H460 cells assessed as collapse of mitochondrial membrane potential at 10 uM after 24 hrs by JC-1 staining based flow cytometric method (reference value: 1.98%); format: functional; in short: as §2
[24] = Resistant factor, ratio of IC50 for human A549/TR cells to IC50 for human A549 cells; format: functional; in short: as §4

COc1ccc(/C=C/C(=O)c2cc(OC)c(OC)c(OC)c2)cc1OCC(=O)Nc1ccccc1Cl
Activity (NCI-H460 [1]): 29% | IC50 (SK-OV-3): 6.28 µM | Activity (NCI-H460 [2]): Dose-dependent effect | IC50 (HepG2): 4.06 µM | Activity (NCI-H460 [3]): 11.9% | Activity (NCI-H460 [4]): 1.1% | Activity (NCI-H460 [5]): 20.81% | IC50 (HeLa [6]): 4.53 µM | Activity (NCI-H460 [7]): 23.7% | Activity (NCI-H460 [8]): 10.9% | Activity (NCI-H460 [9]): 3.13% | Activity (NCI-H460 [10]): 26.2% | Activity (NCI-H460 [11]): Dose-dependent effect | Activity (NCI-H460 [12]): 3.45% | Activity (NCI-H460 [13]): Dose-dependent effect | IC50 [14]: 5.95 µM | Activity (NCI-H460 [15]): Dose-dependent effect | IC50 (MGC-803): 8.42 µM | IC50 (A549/TR): 6.25 µM | Ratio IC50 (HeLa [16]): 1.31 | IC50 (T-24): 5.8 µM | Activity (NCI-H460 [17]): 22.7% | Activity (NCI-H460 [18]): Dose-dependent effect | Activity (NCI-H460 [19]): 83.6% | Activity (NCI-H460 [20]): Active | Activity (NCI-H460 [21]): 42.7% | IC50 (NCI-H460 [22]): 3.75 µM | Activity (NCI-H460 [23]): 4.86% | Ratio IC50 [24]: 1.2
